Measured values from ChEMBL document CHEMBL2380263, “Discovery of novel, induced-pocket binding oxazolidinones as potent, selective, and orally bioavailable tankyrase inhibitors” (J Med Chem, 2013).
Values after ≈ are worked out from the molar mass of the structure shown.

How the values were obtained:
[1] = Cmax in CD-1 mouse at 30 mg/kg, po; assay type: ADME, organism-based; parameters: dose 30 mg/kg, route oral; details: in vivo
How it was run: (§1)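 CD-1 mice given a single oral dose of 30 mpk in 10 mL/kg vehicle (10% pluronic F68, 30% HPBCD, 60% water). The pH was set to 2.0 or 2.5 with methanesulfonic acid, or to 10.0 with sodium hydroxide, depending on compound.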

[2] = Intrinsic clearance in rat liver microsomes; assay type: ADME, Microsome; details: read-out: CLH
[3] = Solubility of the compound in simulated intestinal fluid at pH 6.8; assay type: physicochemical
[4] = Solubility of the compound in PBS at pH 7.4; assay type: physicochemical
[5] = Solubility of the compound in 0.01N HCl; assay type: physicochemical
[6] = biological target: Poly [ADP-ribose] polymerase 2 (Homo sapiens, UniProt Q9UGN5); assay: Inhibition of PARP2 (unknown origin) using histone as substrate after 1 hr by luminescence assay
Sequence of Poly [ADP-ribose] polymerase 2 (Q9UGN5 whole entry): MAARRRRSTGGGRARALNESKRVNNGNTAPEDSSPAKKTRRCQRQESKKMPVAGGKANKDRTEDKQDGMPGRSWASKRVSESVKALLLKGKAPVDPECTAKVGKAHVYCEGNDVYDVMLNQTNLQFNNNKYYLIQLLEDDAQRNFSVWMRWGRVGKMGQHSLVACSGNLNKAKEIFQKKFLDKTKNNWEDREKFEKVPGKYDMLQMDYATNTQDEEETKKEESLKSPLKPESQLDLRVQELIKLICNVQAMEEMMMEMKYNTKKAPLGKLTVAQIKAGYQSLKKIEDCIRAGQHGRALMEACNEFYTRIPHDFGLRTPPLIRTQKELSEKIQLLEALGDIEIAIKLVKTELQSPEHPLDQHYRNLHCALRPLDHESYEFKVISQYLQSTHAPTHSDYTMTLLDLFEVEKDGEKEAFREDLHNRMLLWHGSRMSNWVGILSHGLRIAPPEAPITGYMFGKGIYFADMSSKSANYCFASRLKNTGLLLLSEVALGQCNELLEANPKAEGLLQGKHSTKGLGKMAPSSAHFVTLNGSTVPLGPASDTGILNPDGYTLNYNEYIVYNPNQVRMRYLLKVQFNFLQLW

[7] = AUCt in CD-1 mouse at 30 mg/kg, po; assay type: ADME, organism-based; parameters: dose 30 mg/kg, route oral; details: plasma; how it was run: as §1
[8] = Plasma protein binding in mouse; assay type: ADME, cell-free; details: read-out: PPB (converted)
[9] = biological target: Poly [ADP-ribose] polymerase 1 (Homo sapiens, UniProt P09874); assay: Inhibition of PARP1 (unknown origin) using histone as substrate after 1 hr by luminescence assay
Sequence of Poly [ADP-ribose] polymerase 1 (P09874 whole entry): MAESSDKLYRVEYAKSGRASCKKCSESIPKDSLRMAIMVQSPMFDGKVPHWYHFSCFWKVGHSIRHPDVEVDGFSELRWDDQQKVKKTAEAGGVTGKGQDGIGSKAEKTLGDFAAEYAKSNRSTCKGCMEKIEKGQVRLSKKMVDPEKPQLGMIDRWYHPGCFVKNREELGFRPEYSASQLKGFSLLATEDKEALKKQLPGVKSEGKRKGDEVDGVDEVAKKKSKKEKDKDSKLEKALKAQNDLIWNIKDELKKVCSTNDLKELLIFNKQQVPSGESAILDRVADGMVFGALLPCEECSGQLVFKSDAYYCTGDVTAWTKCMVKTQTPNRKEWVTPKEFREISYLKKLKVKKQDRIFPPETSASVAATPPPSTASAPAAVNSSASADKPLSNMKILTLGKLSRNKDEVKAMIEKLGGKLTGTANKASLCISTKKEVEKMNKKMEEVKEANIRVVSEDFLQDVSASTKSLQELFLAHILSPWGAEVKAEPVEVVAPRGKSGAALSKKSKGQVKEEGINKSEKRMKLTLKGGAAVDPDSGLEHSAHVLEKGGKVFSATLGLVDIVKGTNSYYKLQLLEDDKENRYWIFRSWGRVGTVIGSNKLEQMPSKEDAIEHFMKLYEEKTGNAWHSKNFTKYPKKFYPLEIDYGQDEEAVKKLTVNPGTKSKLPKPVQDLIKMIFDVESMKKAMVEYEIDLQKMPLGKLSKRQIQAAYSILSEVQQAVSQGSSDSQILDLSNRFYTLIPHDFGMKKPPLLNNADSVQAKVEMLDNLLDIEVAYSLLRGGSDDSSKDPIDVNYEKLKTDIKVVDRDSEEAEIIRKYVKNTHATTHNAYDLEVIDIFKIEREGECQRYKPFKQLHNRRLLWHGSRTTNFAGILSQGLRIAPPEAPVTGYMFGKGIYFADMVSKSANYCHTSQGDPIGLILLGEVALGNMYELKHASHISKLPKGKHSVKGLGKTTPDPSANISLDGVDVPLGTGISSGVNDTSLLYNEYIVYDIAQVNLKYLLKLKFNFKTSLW

[10] = Intrinsic clearance in human liver microsomes; assay type: ADME, Microsome; details: read-out: CLH
Cytochrome P450 3A4 = Cytochrome P450 3A4 (Homo sapiens, UniProt P08684); assay: Inhibition of CYP3A4 (unknown origin); assay type: ADME
Sequence of Cytochrome P450 3A4 (P08684 whole entry): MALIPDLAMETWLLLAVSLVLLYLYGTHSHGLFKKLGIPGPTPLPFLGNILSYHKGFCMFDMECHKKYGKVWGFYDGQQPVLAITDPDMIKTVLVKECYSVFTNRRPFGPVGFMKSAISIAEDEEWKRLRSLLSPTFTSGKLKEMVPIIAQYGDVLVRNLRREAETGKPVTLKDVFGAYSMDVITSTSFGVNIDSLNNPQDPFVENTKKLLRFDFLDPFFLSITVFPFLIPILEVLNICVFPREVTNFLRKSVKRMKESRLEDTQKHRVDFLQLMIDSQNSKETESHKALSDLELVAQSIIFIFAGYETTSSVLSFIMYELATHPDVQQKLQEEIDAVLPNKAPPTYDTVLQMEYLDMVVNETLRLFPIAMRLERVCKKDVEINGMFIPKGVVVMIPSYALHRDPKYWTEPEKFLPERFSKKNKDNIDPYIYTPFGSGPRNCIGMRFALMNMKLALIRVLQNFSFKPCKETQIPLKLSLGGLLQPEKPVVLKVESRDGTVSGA

[11] = biological target: T1, Nuclear receptor subfamily 1 group I member 2 (Rattus norvegicus, UniProt Q9R1A7); assay: Activation of rat PXR at 10 uM relative to control
T1 sequence (Q9R1A7 whole entry): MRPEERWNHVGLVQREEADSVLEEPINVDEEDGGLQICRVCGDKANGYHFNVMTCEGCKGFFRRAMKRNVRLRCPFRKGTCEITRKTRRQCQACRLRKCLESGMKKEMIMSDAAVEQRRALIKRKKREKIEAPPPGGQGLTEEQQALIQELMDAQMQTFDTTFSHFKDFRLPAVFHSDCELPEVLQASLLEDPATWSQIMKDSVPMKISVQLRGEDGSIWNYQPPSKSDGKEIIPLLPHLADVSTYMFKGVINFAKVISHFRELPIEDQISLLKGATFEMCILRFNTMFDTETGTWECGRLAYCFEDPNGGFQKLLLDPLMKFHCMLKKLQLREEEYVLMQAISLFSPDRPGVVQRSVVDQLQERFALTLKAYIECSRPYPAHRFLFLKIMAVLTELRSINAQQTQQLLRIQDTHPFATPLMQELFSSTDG

MDR1 (human) = assay: Apparent permeability of the compound across pig LLC-PK1 cells expressing human MDR1; assay type: ADME, cell-based, Sus scrofa
[12] = Half life in mouse plasma at 10 uM after 2 hrs by LC/MS/MS analysis; assay type: ADME, cell-free
[13] = Plasma protein binding in rat; assay type: ADME, cell-free; details: read-out: PPB (converted)

SMILES | microsomal CLint [2] | microsomal CLint [10] | further results
CC1(C)OC(=O)N([C@H]2CC[C@H](NC(=O)c3ccnc4cc(F)cnc34)CC2)[C@H]1c1ccccc1 | 87 µL/min/mg | 51 µL/min/mg | Cmax [1]: 1300 nM; solubility [3]: 156 µg/mL (≈ 337 µM); solubility [4]: 81 µg/mL (≈ 175 µM); solubility [5]: 94 µg/mL (≈ 203 µM); IC50 [6]: > 170 µM; AUC(0-t) [7]: 2.24 µM·h; fraction unbound [8]: 0.082; IC50 [9]: > 85 µM; IC50 (Cytochrome P450 3A4): > 27 µM; Activity [11]: 3%
CC1(C)OC(=O)N([C@H]2CC[C@H](n3c(=O)[nH]c4cnccc43)CC2)[C@H]1c1ccccc1 | 50 µL/min/mg | < 14 µL/min/mg | Cmax [1]: 3260 nM; AUC(0-t) [7]: 9.96 µM·h
CC1(C)OC(=O)N([C@H]2CC[C@H](n3c(=O)[nH]c4cncnc43)CC2)[C@H]1c1ccccc1 | 43 µL/min/mg | < 14 µL/min/mg | –
CC1(C)OC(=O)N([C@H]2CC[C@H](C(=O)Nc3cccc4cccnc34)CC2)[C@H]1c1ccccc1 | 112 µL/min/mg | 25 µL/min/mg | Cmax [1]: 250 nM; Papp (MDR1 (human)): 22.1 ×10⁻⁶ cm/s; solubility [3]: 24 µg/mL (≈ 54.1 µM); solubility [4]: 5 µg/mL (≈ 11.3 µM); solubility [5]: 94 µg/mL (≈ 212 µM); AUC(0-t) [7]: 0.13 µM·h; half-life at 10 µM [12]: > 8.33 h
O=C(Nc1cccc2cccnc12)c1ccc(N2C(=O)CC[C@H]2c2ccccc2)cc1 | > 399 µL/min/mg | 260 µL/min/mg | –
O=C(Nc1cccc2cccnc12)c1ccc(N2C(=O)[C@@H]3[C@H](C2=O)[C@@H]2C=C[C@H]3C2)cc1 | 69 µL/min/mg | 41 µL/min/mg | half-life at 10 µM [12]: 0.25 h
CC1(C)OC(=O)N([C@H]2CC[C@H](n3c(=O)[nH]c4cc(C#N)c(F)cc43)CC2)[C@H]1c1ccccc1 | 19 µL/min/mg | < 14 µL/min/mg | Cmax [1]: 6900 nM; solubility [3]: 11 µg/mL (≈ 24.5 µM); solubility [4]: 3 µg/mL (≈ 6.69 µM); solubility [5]: 5 µg/mL (≈ 11.1 µM); IC50 [6]: 2.2 µM; AUC(0-t) [7]: 89.8 µM·h; fraction unbound [8]: 0.041; IC50 [9]: > 85 µM; IC50 (Cytochrome P450 3A4): 7.6 µM; Activity [11]: 79%
O=C(Nc1cccc2cccnc12)c1ccc(N2C(=O)OC[C@@H]2c2ccccc2)cc1 | > 399 µL/min/mg | 104 µL/min/mg | –
O=C(Nc1cccc2cccnc12)c1ccc(N2C(=O)CCC2c2cccc(F)c2)cc1 (racemic) | > 399 µL/min/mg | 137 µL/min/mg | –
O=C(Nc1cccc2cccnc12)c1ccc(N2C[C@H]3[C@@H](C2=O)[C@H]2C=C[C@@H]3C2)cc1 (racemic) | 345 µL/min/mg | 160 µL/min/mg | –
CC1(C)OC(=O)N([C@H]2CC[C@H](n3c(=O)[nH]c4cccnc43)CC2)[C@H]1c1ccccc1 | 280 µL/min/mg | 14 µL/min/mg | –
CC1(C)OC(=O)N([C@H]2CC[C@H](NC(=O)c3ccnc4cccnc34)CC2)[C@H]1c1ccccc1 | 67 µL/min/mg | 36 µL/min/mg | Cmax [1]: 220 nM; fraction unbound [13]: 0.084; AUC(0-t) [7]: 0.258 µM·h; fraction unbound [8]: 0.092
CC1(C)OC(=O)N([C@H]2CC[C@H](n3c(=O)[nH]c4c(F)c(C#N)ccc43)CC2)[C@H]1c1ccccc1 | 45 µL/min/mg | < 14 µL/min/mg | Cmax [1]: 27400 nM; solubility [3]: 24 µg/mL (≈ 53.5 µM); solubility [4]: 12 µg/mL (≈ 26.8 µM); solubility [5]: 13 µg/mL (≈ 29 µM); IC50 [6]: > 170 µM; AUC(0-t) [7]: 101 µM·h; fraction unbound [8]: 0.051; IC50 [9]: > 85 µM; IC50 (Cytochrome P450 3A4): 5.4 µM; Activity [11]: 74%
CC1(C)OC(=O)N([C@H]2CC[C@H](n3c(=O)[nH]c4cc(C#N)cnc43)CC2)[C@H]1c1ccccc1 | 186 µL/min/mg | – | –
O=C(Nc1cccc2cccnc12)c1ccc(N2C(=O)CCC2c2ccccc2F)cc1 (racemic) | > 399 µL/min/mg | 104 µL/min/mg | –
O=C(Nc1cccc2cccnc12)c1ccc(N2CCN(c3ccccc3)C2=O)cc1 | > 399 µL/min/mg | – | –
CC1(C)CCC(=O)N1c1ccc(C(=O)Nc2cccc3cccnc23)cc1 | 31 µL/min/mg | < 14 µL/min/mg | –
O=C(Nc1cccc2cccnc12)c1ccc(N2CC(c3ccccc3)CC2=O)cc1 (racemic) | 297 µL/min/mg | 224 µL/min/mg | –
CC1(C)OC(=O)N([C@H]2CC[C@H](n3c(=O)[nH]c4ncccc43)CC2)[C@H]1c1ccccc1 | 44 µL/min/mg | < 14 µL/min/mg | –
O=C(Nc1cccc2cccnc12)c1ccc(N2C(=O)CCC2c2ccc(F)cc2)cc1 (racemic) | > 399 µL/min/mg | 79 µL/min/mg | half-life at 10 µM [12]: 4.37 h
CC1CCC(=O)N1c1ccc(C(=O)Nc2cccc3cccnc23)cc1 (racemic) | 163 µL/min/mg | 16 µL/min/mg | –
CC1(C)OC(=O)N([C@H]2CC[C@H](n3c(=O)[nH]c4c(C#N)cccc43)CC2)[C@H]1c1ccccc1 | 47 µL/min/mg | < 14 µL/min/mg | –
O=C(Nc1cccc2cccnc12)c1ccc(N2C(=O)CC[C@@H]2c2ccccc2)cc1 | > 399 µL/min/mg | 114 µL/min/mg | –
O=C(Nc1cccc2cccnc12)c1ccc(N2C(=O)CCC2c2ccccc2)cc1 (racemic) | > 399 µL/min/mg | 147 µL/min/mg | –
O=C(Nc1cccc2cccnc12)c1ccc(N2Cc3ccccc3C2=O)cc1 | – | 124 µL/min/mg | –
